From ChEMBL document CHEMBL1275535, “Pharmacodynamic modeling of aminoglycosides against Pseudomonas aeruginosa and Acinetobacter baumannii: identifying dosing regimens to suppress resistance development” (2008) come the findings set out here.

For assay [1], the system named is Pseudomonas aeruginosa. Put plainly: Antibacterial activity against Pseudomonas aeruginosa ATCC 27853 after 24 hrs by modified broth macrodilution method. The assay is classed as functional, organism-based. Put shortly: (§1)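 Ca-MHB broth macrodilution per modified CLSI method, with serial twofold aminoglycoside dilutions and about 5 x 10^5 CFU/ml final inoculum from isolates subcultured twice on 5% blood agar. MIC was the lowest concentration with no visible growth after 24 h at 35°C in ambient air. Run in duplicate and repeated on at least one separate day.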

Assay [2] deals with Pseudomonas aeruginosa. The experiment in a line: Bactericidal activity against Pseudomonas aeruginosa ATCC 27853 assessed as growth rate constant for the bacterial population by time-kill study. The assay is classed as functional, organism-based. The gist of the method:
(§2)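 Parameters were fitted by mathematical modeling to 24 h time-kill data with gentamicin at 0 to 32 mg/liter and a baseline inoculum of 10^7 CFU/ml. Intrinsic growth rate (Kg) and maximal population size came from placebo controls. Kill-function parameters were then fitted to all active-treatment data simultaneously.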

Assay [3] deals with Pseudomonas aeruginosa. Put plainly: Bactericidal activity against Pseudomonas aeruginosa ATCC 27853 assessed as maximum population size by time-kill study. The assay is classed as functional, organism-based. The gist of the method:
as §2

Assay [4] concerns Pseudomonas aeruginosa. The experiment in a line: Bactericidal activity against Pseudomonas aeruginosa ATCC 27853 assessed as maximal kill rate constant for the bacterial population by time-kill study. The assay is classed as functional, organism-based. Put shortly: as §2
Assay [5] deals with Pseudomonas aeruginosa. The experiment in a line: Bactericidal activity against Pseudomonas aeruginosa ATCC 27853 assessed as concentration to achieve 50% of the maximal kill rate for the bacterial population by time-kill study. The assay is classed as functional, organism-based. The gist of the method: as §2
The test system of assay [6] is Pseudomonas aeruginosa. The experiment in a line: Ratio of Cmax to MIC for Pseudomonas aeruginosa ATCC 27853 in PK/PD model at 1500 mg administered every 12 hrs. The assay is classed as functional.
In assay [7] the test system is Pseudomonas aeruginosa. Put plainly: Ratio of Cmax to MIC for Pseudomonas aeruginosa ATCC 27853 in PK/PD model at 2000 mg administered every 24 hrs. The assay is classed as functional.
Assay [8] relates to Acinetobacter baumannii. The experiment in a line: Antibacterial activity against Acinetobacter baumannii ATCC BAA 747 after 24 hrs by modified broth macrodilution method. As to conditions: ATCC BAA 747, 24 h. The assay is classed as functional. The gist of the method:
as §1

Assay [9] relates to Acinetobacter baumannii. Put plainly: Bactericidal activity against Acinetobacter baumannii ATCC BAA 747 assessed as growth rate constant for the bacterial population by time-kill study. The assay is classed as functional. The gist of the method: (§3)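 24-h time-kill data at a baseline inoculum of 10^7 CFU/ml were fitted to a mathematical model of a heterogeneous population. The fit ran in two steps. Growth rate (Kg) and maximal population size came from placebo control experiments. Those estimates were then held fixed while the kill-function parameters (maximal kill rate, concentration for 50% of maximal kill) were fitted to all active-treatment data together.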

Assay [10] deals with Acinetobacter baumannii. Put plainly: Bactericidal activity against Acinetobacter baumannii ATCC BAA 747 assessed as maximum population size by time-kill study. The assay is classed as functional. The gist of the method: as §3
Assay [11] concerns Acinetobacter baumannii. The experiment in a line: Bactericidal activity against Acinetobacter baumannii ATCC BAA 747 assessed as maximal kill rate constant for the bacterial population by time-kill study. The assay is classed as functional. Put shortly:
as §3

Assay [12] relates to Acinetobacter baumannii. The experiment in a line: Bactericidal activity against Acinetobacter baumannii ATCC BAA 747 assessed as concentration to achieve 50% of the maximal kill rate for the bacterial population by time-kill study. The assay is classed as functional. Put shortly: as §3
For assay [13], the system named is Acinetobacter baumannii. Put plainly: Bactericidal activity against Acinetobacter baumannii ATCC BAA 747 at >16 mg/liter after 2 hrs by time-kill study. The assay is classed as functional, organism-based.

Values after ≈ are worked out from the molar mass of the structure shown. Active and inactive are the calls of the source.

Take GENTAMICIN: the MBC in the assay on Pseudomonas aeruginosa [1] is 2 mg/L. Also, 2 µg/mL was the least that counted as inhibitory with Pseudomonas aeruginosa [1] (MIC). The Activity is 0.48 h⁻¹ with Pseudomonas aeruginosa [2], 9.8 ×10⁸ CFU/ml in the assay with Pseudomonas aeruginosa [3] and 4.68 h⁻¹ in the assay with Pseudomonas aeruginosa [4]. Besides, the C50k with Pseudomonas aeruginosa [5] was 0.72 mg/L. The values for the Ratio in the assay on Pseudomonas aeruginosa [6] and in the assay on Pseudomonas aeruginosa [7] were 36 and 30, respectively.

On to `NCC[C@H](O)C(=O)N[C@@H]1C[C@H](N)[C@@H](O[C@H]2O[C@H](CN)[C@@H](O)[C@H](O)[C@H]2O)[C@H](O)[C@H]1O[C@H]1O[C@H](CO)[C@@H](O)[C@H](N)[C@H]1O` [AMIKACIN], for which, in the assay with Acinetobacter baumannii [8], the MBC came out at 8 µg/mL (≈ 13.7 µM). In the assay on Acinetobacter baumannii [8], this compound displayed an MIC of 4 µg/mL (≈ 6.83 µM). The figures for the Activity in the assay with Acinetobacter baumannii [9], with Acinetobacter baumannii [10] and in the assay with Acinetobacter baumannii [11] were 0.55 h⁻¹, 6.62 ×10⁸ CFU/ml and 27.81 h⁻¹, respectively. Further, in the assay with Acinetobacter baumannii [12], the C50k was 1.56 mg/L. For the same compound, the result in the assay with Acinetobacter baumannii [13] was Active. Further, the Ratio with Pseudomonas aeruginosa [6] is 13; with Pseudomonas aeruginosa [7], 20.

Broadly, the MBC is the lowest tested concentration that kills the bacteria rather than only halting them. Lower therefore signals greater bactericidal potency. A word on the MIC: it is the smallest concentration in the dilution series that meets the test's criterion for growth inhibition. Low readings indicate greater potency, high ones weaker potency.
